From publication PMC10333676 (Redox Biology, 2023)

Columns and labels:
[1] = molecular target: T1, Mutant Magnetospirillum gryphiswaldense cereblon isoform 4 (MsCI4^WW/FF) (Magnetospirillum gryphiswaldense, UniProt A4TVL0, W36F/W59F); settings: read-out: published Kd of MANT-uracil to MsCI4^WW/FF; cited from earlier work
T1 sequence (A4TVL0 1-124 W36F/W59F): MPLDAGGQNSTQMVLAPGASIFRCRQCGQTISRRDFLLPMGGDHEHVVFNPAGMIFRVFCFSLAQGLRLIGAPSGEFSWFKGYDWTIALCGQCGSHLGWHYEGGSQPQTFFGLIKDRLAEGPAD

[2] = molecular target: T2, KEAP1 (Mus musculus, UniProt Q9Z2X8); assay: KEAP1 degradation in primary mouse hepatocytes by western blotting; assay type: cell-based; settings: 1 to 1000 nM, 24 h
T2 sequence (Q9Z2X8 whole entry, the tested form may be a part): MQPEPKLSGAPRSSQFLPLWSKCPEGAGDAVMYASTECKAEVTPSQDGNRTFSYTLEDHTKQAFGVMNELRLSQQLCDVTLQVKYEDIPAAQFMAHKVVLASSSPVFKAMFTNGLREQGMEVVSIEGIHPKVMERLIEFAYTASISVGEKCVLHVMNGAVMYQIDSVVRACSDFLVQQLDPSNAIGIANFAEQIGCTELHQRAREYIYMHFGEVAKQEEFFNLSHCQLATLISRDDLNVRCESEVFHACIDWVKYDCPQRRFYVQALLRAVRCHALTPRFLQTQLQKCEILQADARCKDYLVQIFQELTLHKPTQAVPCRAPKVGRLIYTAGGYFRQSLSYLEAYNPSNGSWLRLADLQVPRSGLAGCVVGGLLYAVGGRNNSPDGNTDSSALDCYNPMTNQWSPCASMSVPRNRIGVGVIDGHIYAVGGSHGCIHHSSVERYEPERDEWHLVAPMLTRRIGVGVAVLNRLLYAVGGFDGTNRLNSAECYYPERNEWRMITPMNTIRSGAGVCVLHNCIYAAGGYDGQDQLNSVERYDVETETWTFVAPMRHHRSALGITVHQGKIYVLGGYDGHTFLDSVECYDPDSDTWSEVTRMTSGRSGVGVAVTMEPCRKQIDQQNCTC
Summary of the method: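 Primary hepatocytes from male C57BL6/N mice were collagenase-perfused and plated in medium 199 with 10% FBS, 10 nM dexamethasone and 23 mM HEPES. […] KEAP1 was read by western blot. DC50 and Dmax came from densitometry of three independent experiments.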

[3] = system: C57BL/6 N male mice; assay: Acetaminophen; assay type: in vivo, mouse
[4] = system: AML12 cells; assay: APAP-induced mitochondrial ROS; assay type: cell-based, mouse; settings: AML12, APAP 5 mM, 8 h
Summary of the method: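 AML12 cells were exposed to 5 mM APAP with or without test compound for 8 h. They were then stained with 5 μM MitoSOX Red (mitochondrial ROS, red fluorescence) or 0.25 μg/mL JC-1 (green monomer fluorescence, rising as membrane potential falls). Intensities were read by flow cytometry; means ± SEMs, n = 3 per group.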

[5] = system: NRF2; assay: Nuclear translocation of NRF2 in AML12 cells; assay type: cell-based, mouse
Summary of the method: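 Nuclear fractionation: AML12 cells got test compound 300 nM for indicated times. Cells were pelleted (4000 G, 4 °C), extracted in nuclear buffer, frozen, then spun at 15,000 G for 20 min. Fractions were BCA-quantified and western blotted (GAPDH cytosolic, Lamin B nuclear loading controls), with densitometry from three independent experiments. Immunofluorescence: 100 or 300 nM for 3 h, 4% PFA, 0.1% Triton X-100, NRF2 stain, DAPI, confocal imaging.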

[6] = system: HMOX1, NQO1, GCLC and GCLM (the target genes of NRF2); assay: NRF2 target gene expression by qRT-PCR in HepG2 cells; assay type: cell-based, human; settings: HepG2, 100 nM
Summary of the method: (§1)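 Cells got test compound 100 nM for indicated times. RNA was extracted with TRIzol, reverse-transcribed, and HMOX1, NQO1, GCLC and GCLM were quantified by qRT-PCR. Values were normalized to GAPDH and expressed as relative levels by ΔΔCt.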

[7] = molecular target: T1, Mutant Magnetospirillum gryphiswaldense cereblon isoform 4 (MsCI4^WW/FF); assay: FRET-based competitive binding assay
Summary of the method: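 Competitive FRET binding used mutant cereblon isoform 4 (MsCI4WW/FF) with the reporter ligand MANT-uracil. Buffer was 20 mM Tris pH 7.5, 150 mM NaCl, 5 mM 2-mercaptoethanol, final DMSO ≤0.02%. Tryptophan was read at ex 295/em 350 nm and FRET emission at 440 nm. Ligands were titrated to reduce the FRET signal, with MANT-uracil autofluorescence as blank and thalidomide as positive control; triplicates.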

[8] = system: AML12 cells; assay: APAP-induced loss of cell viability; assay type: cell-based, mouse; settings: AML12, APAP 15 mM, 24 h, MTT
[9] = molecular target: T2, KEAP1; assay: KEAP1 degradation in AML12 cells by western blotting; assay type: cell-based
Summary of the method: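 AML12 cells got test compound for 24 h over a concentration series (DC50/Dmax) or 100 nM over a time course (DT50). Co-treatments: MG132 5 μM with 100 or 300 nM for 4 h; CQ 20 μM for 18 h, then 100 or 300 nM for 6 h; pomalidomide or TD-165 1 μM for 3 h, then 100 nM for 6 h. KEAP1 was read by western blot (RIPA, SDS-PAGE, PVDF, ECL) with densitometry from three independent experiments.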

[10] = system: AML12 cells; assay: APAP-induced ROS generation; assay type: cell-based, mouse; settings: AML12, APAP 5 mM, 4 h, 300 nM of SD2267
Summary of the method: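 AML12 mouse hepatocytes (DMEM/F-12, 10% FBS, ITS-pyruvate, dexamethasone 40 ng/mL) were seeded and exposed the next day to 5 mM APAP with or without test compound. After 4 h, cells were loaded with 50 μM DCF-DA in serum-free medium for 30 min at 37 °C and washed. Fluorescence was read at ex488/em525.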

[11] = In vivo pharmacokinetics in ICR mice; parameters: species or system mouse; settings: for AUC / AUC(0-t) / Cmax / MRT / half-life: male, ICR, mouse, plasma
Summary of the method: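 Male ICR mice (7–8 weeks, 30–35 g) received test compound at 3 mg/kg IP or PO. Plasma concentration–time profiles were measured and PK parameters were derived by non-compartmental analysis.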

[12] = system: primary mouse hepatocytes; assay: APAP-induced ROS generation; assay type: cell-based; settings: 100 nM 6 h before APAP 20 mM
Summary of the method: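 Primary hepatocytes came from 8–10-week male C57BL6/N mice by collagenase perfusion and were cultured in medium 199 with 10% FBS, 10 nM dexamethasone and 23 mM HEPES. The next day cells got test compound 100 nM for 6 h, then 50 μM DCF-DA (serum-free, 30 min, 37 °C), a wash and 20 mM APAP. Fluorescence (ex488/em525) was read every 20 min for 10 h; n = 4 per group.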

[13] = system: NRF2; assay: Nuclear translocation of NRF2 in HepG2 cells; assay type: cell-based, human
[14] = molecular target: KEAP1 (Homo sapiens, UniProt Q14145); assay: KEAP1 degradation in HepG2 cells by western blotting; assay type: cell-based; settings: for reduction of KEAP1 level: HepG2, 1 μM, 6 h
Chain of KEAP1 (Homo sapiens, UniProt Q14145) (Q14145 whole entry): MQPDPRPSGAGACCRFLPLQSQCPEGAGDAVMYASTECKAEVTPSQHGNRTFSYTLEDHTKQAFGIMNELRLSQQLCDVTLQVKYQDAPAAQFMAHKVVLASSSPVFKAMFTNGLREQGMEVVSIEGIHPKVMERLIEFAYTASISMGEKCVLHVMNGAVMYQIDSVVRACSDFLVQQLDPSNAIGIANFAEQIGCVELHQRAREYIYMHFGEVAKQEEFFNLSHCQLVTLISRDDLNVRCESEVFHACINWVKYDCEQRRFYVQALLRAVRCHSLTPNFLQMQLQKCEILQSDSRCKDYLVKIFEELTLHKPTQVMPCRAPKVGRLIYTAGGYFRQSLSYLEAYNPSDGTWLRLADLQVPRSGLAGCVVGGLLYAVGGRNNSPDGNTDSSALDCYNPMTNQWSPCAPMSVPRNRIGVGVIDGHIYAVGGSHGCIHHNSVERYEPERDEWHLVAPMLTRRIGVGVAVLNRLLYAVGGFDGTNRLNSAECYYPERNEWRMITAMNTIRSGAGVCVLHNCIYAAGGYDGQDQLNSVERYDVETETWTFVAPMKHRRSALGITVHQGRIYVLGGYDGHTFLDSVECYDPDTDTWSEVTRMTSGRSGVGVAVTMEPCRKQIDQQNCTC
Summary of the method: (§2)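 CRBN-knockdown HepG2 clones were made with pGIPZ lentiviral shRNA (virus from transfected HEK293T, with 5 μg/mL polybrene) and GFP-FACS sorting. Lysates were western blotted and densitometry came from three independent experiments.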

[15] = system: HMOX1, NQO1, GCLC and GCLM (the target genes of NRF2); assay: NRF2 target gene expression by qRT-PCR in AML12 cells; assay type: cell-based, mouse; settings: AML12, 100 nM
Summary of the method: as §1

[16] = molecular target: CRBN (Homo sapiens, UniProt Q96SW2); assay: CRBN protein level in HepG2 cells by western blotting; assay type: cell-based; settings: HepG2, 100 or 300 nM, 24 h
Chain of CRBN (Q96SW2 whole entry): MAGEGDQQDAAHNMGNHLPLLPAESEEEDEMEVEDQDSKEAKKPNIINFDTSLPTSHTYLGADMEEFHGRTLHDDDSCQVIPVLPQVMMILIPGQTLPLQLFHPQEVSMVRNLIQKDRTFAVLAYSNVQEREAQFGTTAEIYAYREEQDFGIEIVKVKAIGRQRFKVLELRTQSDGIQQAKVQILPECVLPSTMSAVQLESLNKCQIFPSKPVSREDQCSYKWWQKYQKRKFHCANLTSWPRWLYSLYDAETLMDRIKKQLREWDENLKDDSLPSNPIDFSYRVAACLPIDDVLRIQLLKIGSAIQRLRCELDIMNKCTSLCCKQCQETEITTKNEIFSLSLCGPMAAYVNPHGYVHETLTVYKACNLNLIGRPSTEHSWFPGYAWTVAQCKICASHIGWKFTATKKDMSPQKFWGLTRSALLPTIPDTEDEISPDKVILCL
Summary of the method: as §2

[17] = SD2267 3 mg/kg IP 2 h after APAP 250 mg/kg IP, 6 h

CNc1ccccc1C(=O)NCCn1ccc(=O)[nH]c1=O [MANT-uracil, 1-(N-2-MANT-imidoethyl)-uracil]
Kd [1]: 3.3 µM

Cc1ccc(C(CC(=O)O)c2cc(OCCCCCCCCNc3cccc4c3C(=O)N(C3CCC(=O)NC3=O)C4=O)c3c(c2)nnn3C)cc1CN1C[C@@H](C)Oc2ccccc2S1(=O)=O (stereo partly drawn) [SD2267]
KEAP1 degradation [2]: dose-dependently degraded
KEAP1 protein level in the liver compared to APAP ([3]; 1 mg/kg IP, western blotting, p = 0.08): a trend towards a decrease
increase of liver protein level of NRF2 and HO-1 versus APAP-only group ([3]; 3 mg/kg IP): significantly greater
phosphorylation of JNK induced by APAP in liver ([3]; 3 mg/kg IP): significantly reduced
hepatic necrosis (HE staining) ([3]; 3 mg/kg, 2 h post-treatment after APAP 250 mg/kg): significantly reduced
liver GSH to GSSG ratio decreased by APAP ([3]; 1 or 3 mg/kg IP): significantly and dose-dependently recovered
number of TUNEL-positive cells ([3]; APAP + 3 mg/kg of SD2267, 369 in APAP-treated mice, HPF x400): 123 cells per HPF
decrease of APAP-induced serum ALT increase [3, 17]: ~1.9 fold
decrease of APAP-induced serum AST increase [3, 17]: ~2.2 fold
APAP-induced increment of JC-1 green fluorescence intensity [4]: significantly reduced
MitoSOX Red fluorescence intensity versus APAP only [4]: significantly lower
Nuclear NRF2 (nuclear fractionation, western blotting) ([5]; AML12, 300 nM, within 3 h): significantly upregulated
amount and nuclear localization of NRF2 (immunofluorescence, confocal microscopy) ([5]; AML12, 100 or 300 nM, 3 h): increased
mRNA expression levels of NRF2 target genes [6]: significantly increased
Ki [7]: 0.0577 ± 0.0175 µM
cell viability decreased by APAP [8]: significantly recovered
Half-life (DT50) of KEAP1 ([9]; AML12, 100 nM): 2.2 h
KEAP1 degradation under autophagy inhibition by chloroquine ([9]; AML12, CQ 20 μM 18 h prior to SD2267 100 or 300 nM 6 h): did not abolish
KEAP1 degradation in the presence of pomalidomide or TD-165 ([9]; AML12, POM 1 μM or TD-165 1 μM 3 h prior to SD2267 100 nM 6 h): attenuated
KEAP1 degradation in the presence of MG132 ([9]; AML12, SD2267 100 or 300 nM, MG132 5 μM, 4 h): could not degrade KEAP1
Dmax at 0.3 µM ([9]; AML12, read-out: maximum degradation efficacy (Dmax)): 76.5%
DC50 ([9]; read-out: half-maximal degradation concentration (DC50), AML12, 24 h, 1 to 1000 nM): 0.0168 µM
APAP-induced increase of DCF-DA fluorescence intensity [10]: significantly attenuated
Tmax ([11]; PO, 3 mg/kg, mice, n = 3, median with range): 80 [60–120] min
AUC ([11]; ip, 3 mg/kg): 7800 ng·h/mL
AUC(0-t) ([11]; ip, 3 mg/kg): 7720 ng·h/mL
Cmax ([11]; ip, 3 mg/kg): 1970 ± 870 ng/mL
MRT ([11]; ip, 3 mg/kg): 4.83 h
half-life ([11]; ip, 3 mg/kg): 3.67 ± 0.283 h
AUC ([11]; po, 3 mg/kg): 597 ng·h/mL
AUC(0-t) ([11]; po, 3 mg/kg): 497 ng·h/mL
Cmax ([11]; po, 3 mg/kg): 172 ± 116 ng/mL
MRT ([11]; po, 3 mg/kg): 12.1 h
half-life ([11]; po, 3 mg/kg): 12.3 ± 1.7 h
oral bioavailability ([11]; oral parameters much lower than those of IP): low oral bioavailability
APAP-induced ROS generation [12]: significantly reduced
Nuclear NRF2 (nuclear fractionation, western blotting) ([13]; HepG2, 100 nM, within 3 h): significantly upregulated
amount and nuclear localization of NRF2 (immunofluorescence, confocal microscopy) ([13]; HepG2, 100 or 300 nM, 3 h): increased
Half-life (DT50) of KEAP1 ([14]; HepG2, 100 nM): 2.6 h
reduction of KEAP1 level [14]: 64%
Dmax at 0.3 µM ([14]; HepG2, read-out: maximum degradation efficacy (Dmax)): 82.3%
DC50 ([14]; read-out: half-maximal degradation concentration (DC50), HepG2, 24 h, 1 to 1000 nM): 0.0081 µM
KEAP1 levels in CRBN knockdown cells ([14]; shCRBN #10 HepG2, 100 or 300 nM, 24 h): not affected
KEAP1 degradation in control cells ([14]; shCon HepG2, 100 or 300 nM, 24 h): effectively degraded KEAP1
mRNA expression levels of HMOX1, NQO1, GCLC and GCLM [15]: significantly increased
CRBN degradation [16]: not degraded

Cc1ccc(C(CC(=O)O)c2cc(OCCCCCCCCNc3ccc4c(c3)C(=O)N(C3CCC(=O)NC3=O)C4=O)c3c(c2)nnn3C)cc1CN1C[C@@H](C)Oc2ccccc2S1(=O)=O (stereo partly drawn) [SD2268]
Ki [7]: 8.15 ± 5.71 µM
reduction of KEAP1 level [14]: 7%

Cc1ccc(C(CC(=O)O)c2cc(OCCCCNc3cccc4c3C(=O)N(C3CCC(=O)NC3=O)C4=O)c3c(c2)nnn3C)cc1CN1C[C@@H](C)Oc2ccccc2S1(=O)=O (stereo partly drawn) [SD2269]
Ki [7]: 0.0648 ± 0.0132 µM
reduction of KEAP1 level [14]: no effect
